Test results: ChEMBL document CHEMBL1649384, “Synthesis and antiproliferative activity of novel symmetrical alkylthio- and alkylseleno-imidocarbamates” (Eur J Med Chem, 2011)

Legend:
[1] = tested on: PC-3; assay: Cytotoxicity against human PC3 cells after 72 hrs by CV method; format: functional; conditions: PC-3, 72 h
Method in brief: (§1)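 Crystal violet check of the MTT data: eight concentrations between 0.01 and 100, with 72 h exposure. Cells were fixed in 4% formaldehyde for at least 20 min, then stained with 0.1% crystal violet for 30 min. GI₅₀ is the concentration halving growth relative to untreated controls.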

[2] = tested on: K562; assay: Cytotoxicity against human K562 cells after 72 hrs by MTT assay; format: functional; conditions: K562, 72 h; for CC50: read-out: LC50 (the source's name)
Method in brief: (§2)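 Cells seeded per well: Hep-G2 1×10⁴, HT-29 4×10³, K-562 4×10³, MCF-7 1.2×10⁴, MCF-10A 7×10³, PC-3 2×10³. MCF-10A were grown in supplemented MEBM at 37 °C, 5% CO₂. Five concentrations were tested between 0.01 and 100, with 72 h exposure. Formazan was read by A590. GI₅₀ was taken relative to untreated controls, from at least three independent experiments.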

[3] = tested on: PC-3; assay: Cytotoxicity against human PC3 cells after 72 hrs by MTT assay; format: functional; conditions: PC-3, 72 h; for CC50: read-out: LC50 (the source's name); method in brief: as §2
[4] = tested on: HT-29; assay: Cytotoxicity against human HT-29 cells after 72 hrs by CV method; format: functional; conditions: HT-29, 72 h; method in brief: as §1
[5] = tested on: HepG2; assay: Cytotoxicity against human HepG2 cells after 72 hrs by MTT assay; format: functional; conditions: HepG2, 72 h; for CC50: read-out: LC50 (the source's name); method in brief: as §2
[6] = tested on: MCF7; assay: Cytotoxicity against human MCF7 cells after 72 hrs by MTT assay; format: functional; conditions: MCF7, 72 h; method in brief: as §2
[7] = tested on: HT-29; assay: Cytotoxicity against human HT-29 cells after 72 hrs by MTT assay; format: functional; conditions: HT-29, 72 h; for CC50: read-out: LC50 (the source's name); method in brief: as §2
[8] = Cytotoxicity against human MCF10A cells after 72 hrs by MTT assay; format: cell-based, MCF-10A; conditions: for GI50 at 72 h: MCF10A cells; for LC50 / TGI: mcf-10a, 72 h; method in brief: as §2
[9] = tested on: MCF7; assay: Induction of apoptosis in human MCF7 cells assessed as accumulation at subG1 phase at 15 uM after 24 hrs by DNA flow cytometric assay; format: functional
Method in brief: (§3)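 Exponentially growing MCF-7 cells were given compound or vehicle, with camptothecin as positive control. Cells were fixed in 1% paraformaldehyde in PBS pH 7.4 on ice for 1 h, then in 70% ethanol at −20 °C for 30 min. They were stained with PI/RNase for 30 min at RT in the dark. DNA content was measured by flow cytometry as % of total cells. Mean ± SEM of three independent experiments, duplicate wells.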

[10] = tested on: MCF7; assay: Induction of apoptosis in human MCF7 cells assessed as accumulation at G2/M phase at 15 uM after 48 hrs by DNA flow cytometric assay; format: functional; method in brief: as §3
[11] = tested on: MCF7; assay: Induction of apoptosis in human MCF7 cells assessed as accumulation at G2/M phase at 15 uM after 24 hrs by DNA flow cytometric assay; format: functional; method in brief: as §3
[12] = tested on: MCF7; assay: Induction of apoptosis in human MCF7 cells assessed as accumulation at subG1 phase at 15 uM after 48 hrs by DNA flow cytometric assay; format: functional; method in brief: as §3
[13] = tested on: MCF7; assay: Induction of apoptosis in human MCF7 cells assessed as accumulation at G0/G1 phase at 15 uM after 48 hrs by DNA flow cytometric assay; format: functional; method in brief: as §3
[14] = tested on: MCF7; assay: Induction of apoptosis in human MCF7 cells assessed as accumulation at S phase at 15 uM after 24 hrs by DNA flow cytometric assay; format: functional; method in brief: as §3
[15] = tested on: MCF7; assay: Induction of apoptosis in human MCF7 cells assessed as accumulation at G0/G1 phase at 15 uM after 24 hrs by DNA flow cytometric assay; format: functional; method in brief: as §3
[16] = tested on: MCF7; assay: Induction of apoptosis in human MCF7 cells assessed as apoptotic cells at 15 uM after 48 hrs by TUNEL assay; format: functional
Method in brief: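 TUNEL (Apo-Direct) on MCF-7 cells treated with compound or vehicle, with camptothecin as positive control. Cells were fixed in paraformaldehyde and then ethanol, labelled with FITC-dUTP for 1 h at 37 °C, counterstained with PI/RNase, and analysed by flow cytometry. Read-out is % apoptotic cells, mean ± SEM of three independent experiments in duplicate wells.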

[17] = tested on: MCF7; assay: Induction of apoptosis in human MCF7 cells assessed as accumulation at S phase at 15 uM after 48 hrs by DNA flow cytometric assay; format: functional; method in brief: as §3

Compound	GI50 [1]	GI50 [2]	TGI [2]	CC50 [2]	GI50 [3]	TGI [3]	CC50 [3]	GI50 [4]	GI50 [5]	TGI [5]	CC50 [5]	GI50 [6]	LC50 [6]	TGI [6]	GI50 [7]	TGI [7]	CC50 [7]	GI50 at 72 h [8]	LC50 [8]	TGI [8]	also measured
C[Se]/C(=N\C(=O)c1sccc1Cl)NC(=O)c1sccc1Cl	0.24 µM	4.81 µM	28.5 µM	90 µM	0.97 µM	7.03 µM	> 100 µM	0.0059 µM	0.69 µM	4.02 µM	8.67 µM	300 nM	> 100 µM	31.2 µM	4.9 nM	> 100 µM	> 100 µM	3.16 µM	7.82 µM	5.49 µM	–
C[Se]/C(=N\C(=O)c1ccno1)NC(=O)c1ccno1	0.03 µM	0.87 µM	45.6 µM	> 100 µM	0.09 µM	39.3 µM	> 100 µM	4.9 µM	0.51 µM	9.35 µM	> 100 µM	0.09 nM	> 100 µM	57.5 µM	0.79 nM	> 100 µM	> 100 µM	2.89 µM	63.94 µM	15.41 µM	–
C[Se]/C(=N\C(=O)c1csc([N+](=O)[O-])c1)NC(=O)c1csc([N+](=O)[O-])c1	0.11 µM	4.98 µM	> 100 µM	> 100 µM	0.1 µM	7.09 µM	> 100 µM	7.1 µM	0.62 µM	1.55 µM	10 µM	0.76 nM	> 100 µM	28.1 µM	0.63 nM	> 100 µM	> 100 µM	1.95 µM	7.53 µM	4.74 µM	–
C[Se]/C(=N\C(=O)c1cc(-c2ccccc2)nc2ccccc12)NC(=O)c1cc(-c2ccccc2)nc2ccccc12	3.72 µM	5.8 µM	30.6 µM	73 µM	3.97 µM	40.2 µM	> 100 µM	0.85 µM	4.54 µM	10.1 µM	65.4 µM	490 nM	> 100 µM	7.52 µM	460 nM	90.7 µM	90.7 µM	0.71 µM	76.9 µM	20.05 µM	–
C[Se]/C(=N\C(=O)c1ccco1)NC(=O)c1ccco1	0.16 µM	8.78 µM	> 100 µM	> 100 µM	0.36 µM	56.7 µM	> 100 µM	1 µM	0.76 µM	8.66 µM	> 100 µM	30 nM	> 100 µM	88.9 µM	0.05 nM	> 100 µM	> 100 µM	5.94 µM	98.07 µM	40.16 µM	–
C[Se]/C(=N\C(=O)c1cnc2ccccc2c1)NC(=O)c1cnc2ccccc2c1	1.42 µM	3.8 µM	29.9 µM	74.8 µM	2.33 µM	43.6 µM	> 100 µM	0.46 µM	4.16 µM	23.7 µM	87.8 µM	660 nM	60.7 µM	8.03 µM	200 nM	> 100 µM	> 100 µM	20.3 µM	83.86 µM	52.1 µM	Activity [9]: 10.29%; Activity [10]: 19.97%; Activity [11]: 7.21%; Activity [12]: 11.34%; Activity [13]: 32.87%; Activity [14]: 8.1%; Activity [15]: 73.06%; Activity [16]: 27.19%; Activity [17]: 32.68%
O=C(/N=C(/NC(=O)c1cc(-c2ccccc2)nc2ccccc12)[Se]Cc1ccccc1)c1cc(-c2ccccc2)nc2ccccc12	–	9.06 µM	47.4 µM	88.9 µM	39.3 µM	97.1 µM	> 100 µM	–	25.8 µM	52.4 µM	78.9 µM	8460 nM	97 µM	45.6 µM	6070 nM	> 100 µM	> 100 µM	8.46 µM	97.04 µM	45.56 µM	–
O=C(/N=C(/NC(=O)c1ccco1)[Se]Cc1ccccc1)c1ccco1	–	9.53 µM	44.2 µM	80.6 µM	30.5 µM	57.6 µM	84.8 µM	–	7.65 µM	39.5 µM	76.5 µM	8800 nM	> 100 µM	58 µM	7190 nM	89.1 µM	89.1 µM	8.8 µM	> 100 µM	57.98 µM	–
